Results taken from ChEMBL document CHEMBL2157991, “Synthesis and pharmacological evaluation of 2,4-dinitroaryldithiocarbamate derivatives as novel monoacylglycerol lipase inhibitors” (J Med Chem, 2012).
Substitutions are numbered along the chain they refer to. The source made the active and inactive calls. No cut-off for these calls is given here.

Columns and labels:
Monoglyceride lipase = target: T1, Monoglyceride lipase (Homo sapiens, UniProt Q99685); assay: Inhibition of human recombinant MAGL using [3H]-2-OG as substrate after 10 mins by liquid scintillation counter
T1 sequence (Q99685 whole entry): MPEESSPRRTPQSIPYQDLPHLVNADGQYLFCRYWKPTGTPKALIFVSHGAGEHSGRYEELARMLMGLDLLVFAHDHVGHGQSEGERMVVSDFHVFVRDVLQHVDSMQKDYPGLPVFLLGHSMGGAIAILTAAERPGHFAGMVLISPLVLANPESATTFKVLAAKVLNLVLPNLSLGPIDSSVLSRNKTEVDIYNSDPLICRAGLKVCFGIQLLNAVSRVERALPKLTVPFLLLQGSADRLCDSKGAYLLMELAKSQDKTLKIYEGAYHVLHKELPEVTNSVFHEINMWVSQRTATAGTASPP
In short: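 Purified recombinant hMAGL (5 ng; Tris pH 8.0, 50 mM, 0.1% BSA) with inhibitor in DMSO and [3H]-2-OG (10 μM), 10 min at 37 °C; stopped with ice-cold methanol–chloroform, aqueous-phase radioactivity by liquid scintillation, no-enzyme blanks subtracted; pIC50 from dose–response, mean ± SEM of three experiments in duplicate.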

[1] = target: T2, Fatty-acid amide hydrolase 1 (Homo sapiens, UniProt O00519); assay: Inhibition of human recombinant FAAH assessed as conversion of [3H]AEA to [3H]ethanolamine after 10 mins by liquid scintillation counter
T2 sequence (O00519 whole entry): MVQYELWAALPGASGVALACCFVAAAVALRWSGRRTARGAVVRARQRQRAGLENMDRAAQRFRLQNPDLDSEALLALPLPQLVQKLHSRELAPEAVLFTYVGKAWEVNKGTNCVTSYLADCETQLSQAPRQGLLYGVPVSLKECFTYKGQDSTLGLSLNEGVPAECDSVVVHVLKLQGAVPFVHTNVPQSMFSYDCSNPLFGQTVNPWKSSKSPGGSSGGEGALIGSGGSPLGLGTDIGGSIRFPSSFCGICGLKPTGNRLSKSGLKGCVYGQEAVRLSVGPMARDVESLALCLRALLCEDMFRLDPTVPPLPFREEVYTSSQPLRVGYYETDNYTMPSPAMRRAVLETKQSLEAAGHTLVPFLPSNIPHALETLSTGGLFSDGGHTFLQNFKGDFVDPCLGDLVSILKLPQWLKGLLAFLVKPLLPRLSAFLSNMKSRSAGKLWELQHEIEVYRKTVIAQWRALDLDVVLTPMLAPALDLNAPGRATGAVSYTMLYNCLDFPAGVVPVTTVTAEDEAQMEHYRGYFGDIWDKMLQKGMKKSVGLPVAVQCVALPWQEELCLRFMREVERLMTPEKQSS
In short: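 Human recombinant FAAH (6 ng protein, Tris-EDTA) with inhibitor in DMSO; [3H]AEA at 2 μM final, 10 min at 37 °C; stopped with ice-cold methanol–chloroform, [3H]ethanolamine in aqueous layer counted by liquid scintillation, buffer blanks subtracted; pIC50 from dose–response, mean ± SEM of three experiments in duplicate.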

Homo sapiens = species on record: Homo sapiens; assay: Selectivity ratio of IC50 for human recombinant FAAH to IC50 for human recombinant MAGL
[2] = target: T3, Monoglyceride lipase (Homo sapiens) (UniProt Q99685); assay: Inhibition of MAGL at 10^-8.5 M after 30 mins by liquid scintillation counter
T3 sequence (whole entry): T1 sequence (Q99685 whole entry)
In short: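 Pure MAGL (105 ng, 20 μL) incubated 30 min at room temperature with inhibitor at 10−3 to 10−6 M or DMSO, then diluted 300-fold in Tris pH 8.0; after 15 min, aliquot assayed with [3H]-2-OG by standard protocol; same nominal post-dilution concentrations also assayed directly; percent of control, one-way ANOVA with Dunnett's test.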

[3] = target: T3, Monoglyceride lipase (Homo sapiens); assay: Inhibition of MAGL at 10^-4.5 to 10^-5 M after 30 mins by liquid scintillation counter in presence of DTT
In short: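 Purified MAGL (3 ng; Tris pH 8.0, 50 mM, 0.1% BSA) preincubated 10 min at room temperature with inhibitor at 10−4.5 and 10−5 M or DMSO; DTT (10−2 M) then added, 15 min at 37 °C, before [3H]-2-OG hydrolysis assay as standard; activity normalized to respective control, n analysed by one-way ANOVA with Bonferroni test.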

[4] = tested on: T4, Monoglyceride lipase (Homo sapiens), Q99685 [C208A]; assay: Inhibition of human MAGL C208A mutant expressed in Escherichia coli
T4 sequence (whole entry): T1 sequence (Q99685 whole entry) with C208A
In short: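 Homogenates of E. coli expressing wild-type or C201A, C208A, C242A or C208A/C242A mutant MAGL used as enzyme source in the [3H]-2-OG hydrolysis assay; n = 3 in duplicate.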

[5] = target: T5, Monoglyceride lipase (Mus musculus) (UniProt O35678); assay: Inhibition of MAGL in mouse B16 cells assessed as increase in 2-arachidonoylglycerol level at 10 uM after 8 hrs by isotope dilution HPLC-MS method; type: cell-based
T5 sequence (whole entry): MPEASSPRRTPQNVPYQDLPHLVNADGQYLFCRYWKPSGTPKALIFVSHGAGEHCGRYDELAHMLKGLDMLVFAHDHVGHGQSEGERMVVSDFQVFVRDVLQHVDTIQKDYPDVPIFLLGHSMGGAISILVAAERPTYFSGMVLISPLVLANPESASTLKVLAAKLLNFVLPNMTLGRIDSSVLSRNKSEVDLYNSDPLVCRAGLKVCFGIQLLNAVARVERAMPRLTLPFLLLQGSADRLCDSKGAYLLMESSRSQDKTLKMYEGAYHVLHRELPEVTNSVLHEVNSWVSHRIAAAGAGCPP
In short: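 Murine B16 melanoma cells (MEMα, 10% FBS, 37 °C, 5% CO2), 5 × 10^6 cells/condition seeded 12 h, then exposed 8 h to 10 μM inhibitor or 0.1% DMSO in 1% FBS medium; cells plus medium extracted with chloroform–methanol with d5-2-AG, silica SPE cleanup, 2-AG quantified by APCI-positive HPLC–MS isotope dilution, normalized to vehicle.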

IC50 (Monoglyceride lipase): 155 nM
IC50 [1]: 1740 nM
Ratio IC50 (Homo sapiens): 11
inhibition [2]: inactive
inhibition [3]: inactive
inhibition [4]: inactive
inhibition [5]: Active
SMILES: CC(C)(C)c1ccc(CN2CCN(C(=S)Sc3ccc([N+](=O)[O-])cc3[N+](=O)[O-])CC2)cc1
